Shown is part of a subset that was picked to be rich in hits.
STK33 inh: human STK33 kinase inhibition | purified STK33, MBP phosphorylation, ADP-Glo luminescence | inhibition, % at 10 µM | 320,000 compounds, 0.073% hits | AID 2661;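 active = inhibition at or above 25%, using the most active replicate where run in duplicate; inactive = inhibition below 25%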
GSK3B inh: human GSK3beta kinase inhibition | P49841 | 300,000 compounds, 0.038% hits | activity score (negative = inhibition), % at 10 µM | AID 2097 | GST-GSK3beta kinase, ADP-Glo luminescence, 60 min; hits give low values;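 active = more than half of replicate wells score below -50%, meaning over 50% inhibition versus plate controls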
Target sequence (P49841 whole entry, looked up): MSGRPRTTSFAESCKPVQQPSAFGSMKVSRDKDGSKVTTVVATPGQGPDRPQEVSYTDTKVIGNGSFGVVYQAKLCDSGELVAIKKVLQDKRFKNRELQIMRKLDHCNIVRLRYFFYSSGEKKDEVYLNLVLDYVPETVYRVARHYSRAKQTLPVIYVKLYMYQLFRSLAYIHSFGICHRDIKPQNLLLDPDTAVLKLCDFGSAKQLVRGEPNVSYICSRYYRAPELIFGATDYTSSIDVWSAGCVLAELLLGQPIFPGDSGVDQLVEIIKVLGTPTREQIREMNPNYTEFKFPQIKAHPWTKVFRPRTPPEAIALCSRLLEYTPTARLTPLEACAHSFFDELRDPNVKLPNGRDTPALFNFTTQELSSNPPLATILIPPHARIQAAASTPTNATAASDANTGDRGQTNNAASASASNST
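Test system: GST-fused GSK3beta enzyme, cell-free | Quantity: 1.6 ng GST-GSK3beta enzyme per well | Reagent: 25 µM ATP with peptide substrate | Schedule: 60 min enzyme reaction, room temperature | Signal: Luminescent ADP-Glo measurement of ADP formed | Read-out basis: Score relative to plate controls | Control set: DMSO and 20 µM GW8510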
GSK3A inh: human GSK-3 alpha kinase inhibition. 320,000 compounds, 0.1% hits. ADP-Glo luminescence, 60 min. inhibition, % at 10 µM. P49840;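 active = more than half of replicates show inhibition above 20%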;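 note: GST-tagged GSK-3 alpha with peptide substrate and 25 µM ATP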
DYRK1A inh: blocks rat Dyrk1A kinase activity | 310,000 compounds, 0.43% hits | ADP-Glo luminescence, NFATc1 peptide | inhibition, % at 12.5 µM | AID 504441 | Q63470; in the data active = inhibition above about 50%
Each line names hits and unclear results; the compound was inactive in the other large screens.

C#CCCc1cocc1/C=[N+](\[O-])c1ccc(C(=O)OCC)cc1	none (no result: GSK3B inh)
O=C1C(C=NCc2cccnc2)=C(O)c2ccccc21	none (no result: STK33 inh, GSK3A inh)
COc1cc(/C=c2\s/c(=C\C(=O)C(C)(C)C)[nH]c2=O)cc(OC)c1OC	none
Cc1cccc(NC(=O)Nc2cnccn2)c1C	none
COc1ccccc1C1CCN(C(=O)C2CCCCC2)CC1	none
Cc1c(O)ccc(C(=O)CN2CCN(c3ccccc3)CC2)c1O	none
C#CCOCCOCCOCCNc1nc(N2CCN(C(=O)CCCCCCCCCCNC(=O)[C@H](CCCN=C(N)N)n3cc(C[C@@H](C)CC)nn3)CC2)nc(N2CCN(C(=O)CCCCCCCCCCNC(=O)[C@@H]([C@H](C)CC)n3cc(CCCCCN)nn3)CC2)n1	STK33 inh 27 (no result: GSK3B inh, DYRK1A inh)
CN(Cc1c(C(=O)N/N=C/c2ccc(O)cc2)nnn1-c1nonc1N)C1CCCCC1	GSK3A inh 60
CCOc1ccc(CCNC(=O)CCCn2c(=O)c3cccn3c3cccnc32)cc1OCC	none
O=C(Nc1cccc(Cl)c1N1CCOCC1)c1ccc(Br)o1	none (no result: DYRK1A inh)
CC(=O)NCc1ccc(S(=O)(=O)N2CCN(S(=O)(=O)c3ccc4ccccc4c3)CC2)cc1	none (no result: STK33 inh, GSK3B inh, GSK3A inh)
O=C(Nc1ccsc1C(=O)NC1CC1)c1ccccc1	GSK3A inh 64
CCn1c2ccc(/C(C)=N\O)cc2c2cc(/C(C)=N\O)ccc21	STK33 inh 37
C=CCSc1nnc(CNC(=O)c2ccc(Cl)cc2)n1CC	none
CCCCCCCCCCCCCCCC[n+]1cccc2ccccc21	STK33 inh 50 (no result: GSK3B inh)
CC1(C)CC(=O)c2sc(NC(=O)C3CC3)nc2C1	none
O=c1c(OC2OC(CO)C(O)C(O)C2OC2OC(CO)C(O)C(O)C2O)c(-c2ccc(O)cc2)oc2cc(O)cc(O)c12 (stereo not drawn)	none (no result: GSK3B inh)
C#CCOCCOCCOCCNc1nc(N2CCN(C(=O)CCCCCCCCCCNC(=O)[C@H]([C@@H](C)CC)n3cc(CCCCN=C(N)N)nn3)CC2)nc(N2CCN(C(=O)CCCCCCCCCCNC(=O)[C@H](CCCN=C(N)N)n3cc(C[C@@H](C)CC)nn3)CC2)n1	STK33 inh 31 (no result: GSK3B inh, DYRK1A inh)
Cc1ccccc1C(=O)O/N=C(\N)c1ccccc1	DYRK1A inh 55
O=c1cc[nH]c2ccc(OC(F)(F)F)cc12	none
O=C(COC(=O)COc1ccccc1F)NCc1ccco1	none (no result: GSK3B inh)
COC(=O)c1ccc2c(c1O)C(=O)c1ccccc1C2=O	none
CN1/C(=C/C2CC(=O)NC2=O)C(C)(C)c2ccccc21 (stereo not drawn)	GSK3A inh 65 (no result: GSK3B inh)
N#C/C(=C/C=C/c1ccccc1)C(=O)Nc1ccccc1	STK33 inh 16 (no result: GSK3B inh)
NC(=S)NN=C1CCSCC1	none (no result: STK33 inh, GSK3B inh, GSK3A inh)
FC(F)(F)c1ccc(C2Nc3cccc4cccc(c34)N2)cc1	none (no result: STK33 inh, GSK3B inh, GSK3A inh)
CCOc1cccc(-c2c(C(=O)N/N=C(\C)c3cccnc3)nnn2-c2nonc2N)c1	GSK3A inh 52
C[C@H]1CN([C@@H](C)CO)C(=O)c2cccc(NC(=O)c3cnccn3)c2O[C@@H]1CN(C)S(=O)(=O)c1ccc(F)cc1	GSK3A inh 55 (no result: GSK3B inh)
Cc1cc(C(C#N)c2ccccc2F)n2ncnc2n1 (stereo not drawn)	GSK3A inh 55 (no result: DYRK1A inh)
Cc1ccc(S(=O)(=O)NCC(=O)OCC(=O)N2CCN(C(=O)c3ccco3)CC2)cc1C	none (no result: STK33 inh, GSK3A inh, DYRK1A inh)
COC(=O)c1ccccc1NC(=O)N1CCN(C/C=C/c2ccccc2)CC1	STK33 inh 32
Fc1ccc(CSc2nnc(-c3ccncc3)o2)cc1	GSK3B inh -54
CCCN(CCC)Cc1c(C(=O)N/N=C/c2ccncc2)nnn1-c1nonc1N	GSK3A inh 74
CN(C)C=NC(=O)/C(C#N)=C1\CCc2ccccc2N1	GSK3A inh 52
CC(C)(C)c1cc(CP(=O)(c2ccccc2)c2ccccc2)cc(C(C)(C)C)c1O	none (no result: DYRK1A inh)
Oc1ccccc1-c1nc(NCCN2CCOCC2)c2ccccc2n1	STK33 inh 60
Cc1c(C#N)c(O)[nH]c(=O)c1N=Nc1ccc(S(N)(=O)=O)cc1	GSK3B inh -76, GSK3A inh 79
COc1cccc(-c2nnc3n2N=C(c2cc(OC)ccc2OC)CS3)c1	none
Cc1cc2[nH]c(=O)c(=O)[nH]c2cc1S(=O)(=O)NC1CCCCC1C (stereo not drawn)	DYRK1A inh 57
CCOc1cc(/C=C(\C#N)c2[nH]nc(N)c2C#N)ccc1O	STK33 inh 35
O=C(/C=C/c1ccc2c(c1)OCO2)Nc1ccc(Cl)cn1	none
CC(/C=N/NC(=O)c1nnn(-c2nonc2N)c1CN(C)C)=C\c1ccco1	GSK3A inh 50
CCOC(=O)c1c(C)[nH]c(C)c1C(=O)COC(=O)c1cccs1	none (no result: GSK3B inh)
CC(=O)Oc1cc2cccc(OC(C)=O)c(=O)c2c(OC(C)=O)c1OC(C)=O	DYRK1A inh 64
CCNc1nc(N)c(C(=O)c2ccc(Cl)s2)s1	GSK3B inh -90, GSK3A inh 98
N#CC1=C2SCN(Cc3ccccc3)CN2C(=O)CC1c1ccccc1F (stereo not drawn)	GSK3A inh 61
COc1cc(/C=N/N=C2/C(=O)Nc3ccccc32)ccc1O	STK33 inh 38
CN(CCc1ccccc1)C(=O)CCc1nnc(Cc2ccc3c(c2)OCO3)o1	none
OC(COc1ccc(F)cc1Cl)CN1CCC(Cc2ccccc2)CC1 (stereo not drawn)	DYRK1A inh 51
CNC(=O)NC(=O)CSc1nc(-c2cccs2)c(C#N)c(=O)[nH]1	GSK3B inh -75.2 (no result: STK33 inh, GSK3A inh)
O=C(Nc1ncc([N+](=O)[O-])s1)C1CCN(S(=O)(=O)c2cnc[nH]2)CC1	GSK3A inh 51
O=Nc1c(O)c2ccccc2c2ccccc12	DYRK1A inh 54
O=C(CCCN1C(=O)C(c2ccccc2)Oc2cccnc21)NCCc1ccc(Cl)cc1 (stereo not drawn)	none (no result: DYRK1A inh)
CCN1C(=NCCOC)N[C@@H](c2ccccc2)[C@H](C(=O)OC)[C@H]1C	none (no result: GSK3B inh)
O=C(O)Cc1ccc(N=Cc2c(O)ccc3ccccc23)cc1	STK33 inh 50
Cc1cccc(Nc2nc(N)c([N+](=O)[O-])c(N3CC(C)CC(C)C3)n2)c1 (stereo not drawn)	none
Cc1cccc(C(CC(=O)NCc2ccco2)c2ccccc2)c1O (stereo not drawn)	none
c1cncc(-c2ccc3ncnc(NCc4cccs4)c3c2)c1	none (no result: GSK3B inh)
CCC1(c2ccccc2)NC(=O)N(CC(=O)NNC(=O)c2ccoc2C)C1=O (stereo not drawn)	none
O=C(O)c1c2c(nc3ccccc13)/C(=C/c1cccc([N+](=O)[O-])c1)CCC2	none
O=c1c(-c2ccc(O)cc2)coc2cc(O)ccc12	none

Compound activity from PubChem.
